The test system of one experiment is Enterococcus faecalis. The experiment is described as follows: Antibiotic activity against cytolysin-positive Enterococcus faecalis MMH594 infected in intestine of Caenorhabditis elegans glp-4(bn2ts);sek-1(km4) mutant infection model assessed as nematode survival at 50 to 100 ug/mL after 168 hrs by liquid infection assay. Format: functional, organism-based. An outline of the steps:
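C. elegans glp-4(bn2ts);sek-1(km4) synchronized L4 to young adult worms, fed E. coli OP50, infected on E. faecalis MMH594 lawn, then moved to liquid medium (19% BHI, 80% M9, 80 μg mL-1 kanamycin, 1% DMSO) with compound at 100 and 50 μg mL-1 final. Survival scored at 3, 48, 120, 168 h. Ampicillin positive control.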

A further experiment deals with Globisporangium ultimum. Put plainly: Antimicrobial activity against Pythium ultimum mycelia assessed as growth inhibition. In kind it is functional.
The test system of a further experiment is Pyricularia grisea. The experiment is described as follows: Antimicrobial activity against Magnaporthe grisea mycelia assessed as growth inhibition. In kind it is functional.

Drawing on ChEMBL document CHEMBL1799936, “Azaphilones from the endophyte Chaetomium globosum” (2011), this text covers Activity and MIC for twelve molecules.

By MIC is commonly meant the lowest concentration that inhibits growth of the organism.

In brackets after ≈: the same amount, converted by molar mass. Activity calls are given as the source filed them. The rule behind the calls is not given here.

As to `CC[C@H](C)/C=C/C1=CC2=C(Cl)C(=O)[C@@]3(C)OC(=O)C(C(=O)[C@H](C)[C@@H](C)O)=C3C2=CO1`, the result in the experiment with Enterococcus faecalis was inactive.

For the molecule `CC[C@H](C)/C=C/C1=CC2=C(Cl)C(=O)[C@@]3(C)OC(O)(C(C)C(C)O)[C@@H](C(=O)O)[C@H]3C2=CO1` (stereo partly specified) [CHAETOVIRIDIN B], the MIC in the experiment on Globisporangium ultimum amounted to 33.3 µg/mL (≈ 73.5 µM); in the experiment on Pyricularia grisea, 1.23 µg/mL (≈ 2.72 µM). In the experiment with Enterococcus faecalis, the outcome was inactive.

Regarding `CC[C@H](C)/C=C/C1=CC2=C(Cl)C(=O)[C@@]3(C)OC(=O)C(C(=O)[C@H](C)CC)=C3C2=CO1`, the outcome with Enterococcus faecalis was inactive.

Consider `CC[C@H](C)/C=C/C1=CC2=C(Cl)C(=O)[C@@]3(C)OC(=O)C4=C(C(C)C(C)O)OC(O1)C2(O)C43O` (stereo partly specified), for which the outcome in the experiment with Enterococcus faecalis was inactive.

Regarding `CC[C@H](C)/C=C/C1=CC2=C(Cl)C(=O)[C@@]3(C)OC(=O)C(C(=O)[C@@H](C)[C@@H](C)O)=C3C2=CO1` [CHAETOVIRIDIN A], the MIC amounted to 33.3 µg/mL (≈ 76.9 µM) in the experiment with Globisporangium ultimum and 1.23 µg/mL (≈ 2.84 µM) with Pyricularia grisea. In addition, the result with Enterococcus faecalis was inactive.

Turning to `CC[C@H](C)/C=C/C1=CC2=CC(=O)[C@@]3(C)OC(=O)C(C(=O)[C@@H](C)[C@@H](C)O)=C3C2=CO1`, in the experiment with Enterococcus faecalis, the result was inactive.

With `CC[C@H](C)/C=C/C1=CC2=C(Cl)C(=O)[C@@]3(C)OC(=O)[C@@H](C(=O)[C@@H](C)[C@H](C)O)[C@H]3C2=CO1`, the result with Enterococcus faecalis was inactive.

Consider `C[C@H](O)[C@H](C)C(=O)[C@@H]1C(=O)O[C@]2(C)C(=O)C(Cl)=C3C=C(/C=C/[C@@H](C)[C@@H](C)O)OC=C3[C@H]12`, for which the outcome with Enterococcus faecalis was inactive.

Regarding `C/C=C(\C)C(=O)C1=C2C3=COC(/C=C/[C@@H](C)CC)=CC3=C(Cl)C(=O)[C@@]2(C)OC1=O`, the outcome in the experiment with Enterococcus faecalis was inactive.

Regarding `CC(O)C(C)C1(O)O[C@]2(C)C(=O)C(Cl)=C3C=C(/C=C/[C@@H](C)[C@@H](C)O)OC=C3[C@@H]2[C@@H]1C(=O)O` (stereo partly specified), the result in the experiment on Enterococcus faecalis was inactive.

Take `C/C=C(\C)C(=O)[C@@H]1C(=O)O[C@]2(C)C(=O)C(Cl)=C3C=C(/C=C/[C@@H](C)CC)OC=C3[C@H]12`: in the experiment on Enterococcus faecalis, the result was inactive.

With `CC[C@H](C)/C=C/C1=CC2=C(Cl)C(=O)[C@@]3(C)OC(=O)C(C(=O)[C@@H](C)[C@H](C)O)=C3C2=CO1`, in the experiment on Enterococcus faecalis, the result was inactive.
